Source: PubChem (Sanford-Burnham Center for Chemical Genomics)
SENP7 block: SENP7 protease inhibitors, primary screen, biochemical, luminescence, uHTS; recombinant SENP7, Z-RLRGG-aminoluciferin luminescence, 40 min; Sentrin-specific protease 7 (Homo sapiens), Q9BQF6; AID 434973, 2010; 330,000 tested, 1.5% active; inhibition, % at 5 µM;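 active = inhibition above about 50% at the single test dose, limit read from the data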;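 also: plate controls were DMSO with enzyme for no effect and no enzyme buffer wells for full effect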
Apaf1 inhib: inhibitors of human Apaf-1 apoptosome, primary screen, biochemical, DEVD-Rh110 fluorescence, uHTS; Apoptotic protease-activating factor 1 (Homo sapiens), O14727; reconstituted apoptosome caspase-3 activity; inhibition, % at 20 µM; 330,000 tested, 0.71% active; AID 489030, 2010; active = inhibition of at least 40% at 20 µM;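 also: plate controls were DMSO wells for no effect and DEVD-CHO caspase inhibitor wells for full effect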
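Medium: Hepes buffer, pH 7.5 / System: biochemical Apaf-1 apoptosome reconstitution / Measured by: Rh110 fluorescence, excitation 480 nm, emission 540 nm / Times: compound with Apaf-1, dATP, procaspase-3 30 min, then 50 min reaction, room temperature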
UBC13 polyUb: UBC13 polyubiquitin chain formation inhibitors, primary screen, biochemical, TR-FRET, uHTS. inhibition, % at 20 µM. AID 485273, 2010. Ubiquitin-conjugating enzyme E2 N (Homo sapiens), P61088. 330,000 tested, 0.47% active; in the data active = inhibition above about 45%, passing the limit was not always enough
SENP8 block-1: human SENP8 protease inhibitors, primary screen, biochemical, fluorescence, Nedd8 protein substrate, uHTS | Sentrin-specific protease 8 (Homo sapiens), Q96LD8 | recombinant SENP8 | inhibition, % at 20 µM | 360,000 tested, 0.64% active | AID 602440, 2012; in the data active = inhibition mostly above about 40%, no sharp cut-off; inactive = mostly below about 27%
SENP6 inh: SENP6 protease inhibitors, primary screen, biochemical, luminescence, uHTS. Sentrin-specific protease 6 (Homo sapiens), Q9GZR1. Recombinant SENP6 catalytic domain, aminoluciferin luminescence. inhibition, % at 10 µM. 330,000 tested, 1.8% active;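 active = inhibition above about 50% at the single tested dose, limit read from the data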;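 also: plate controls were DMSO wells with enzyme for no effect and DMSO wells lacking enzyme for full effect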
Target sequence (Q9GZR1 628-1112 limits assumed): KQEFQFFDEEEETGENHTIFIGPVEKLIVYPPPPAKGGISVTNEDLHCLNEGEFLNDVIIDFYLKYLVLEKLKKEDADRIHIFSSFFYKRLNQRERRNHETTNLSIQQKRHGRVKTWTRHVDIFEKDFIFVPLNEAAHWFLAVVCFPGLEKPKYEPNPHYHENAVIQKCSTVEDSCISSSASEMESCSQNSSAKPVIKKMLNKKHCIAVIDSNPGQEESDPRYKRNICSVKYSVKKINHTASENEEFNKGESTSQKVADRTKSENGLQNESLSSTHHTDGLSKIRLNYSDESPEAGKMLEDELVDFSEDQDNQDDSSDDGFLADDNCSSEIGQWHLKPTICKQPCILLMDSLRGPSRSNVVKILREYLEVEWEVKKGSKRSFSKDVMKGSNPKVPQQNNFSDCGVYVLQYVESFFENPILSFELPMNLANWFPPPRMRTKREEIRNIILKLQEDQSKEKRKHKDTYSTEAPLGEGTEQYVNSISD
SENP8 block-2: SENP8 protease inhibitors, primary screen, biochemical, luminescence; inhibition, % at 10 µM; 330,000 tested, 1.2% active; purified SENP8, Z-RLRGG-aminoluciferin cleavage; in the data active = inhibition above about 50%
SENP8 confirm: SENP8 protease inhibitors, retest, confirmation, biochemical, luminescence, single concentration | shares compounds with SENP7 block | 6,200 tested, 40% active | Recombinant SENP8, Z-RLRGG-aminoluciferin luminescence, 60 min | inhibition, % at 12.5 µM;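 active = mean inhibition across replicates above about 50%, limit read from the data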
SENP6 confirm: SENP6 protease inhibitors, confirmation, biochemical, luminescence, single concentration; 6,200 tested, 58% active; AID 488915, 2010; inhibition, % at 12.5 µM; recombinant SENP6, Z-RLRGG-aminoluciferin luminescence; shares compounds with SENP7 block
SENP7 confirm: SENP7 protease inhibitors, retest, confirmation, biochemical, luminescence, single concentration | 6,200 tested, 69% active | recombinant SENP7, Z-RLRGG-aminoluciferin luminescence, 40 min | inhibition, % at 12.5 µM | AID 488917, 2010 | shares compounds with SENP7 block
Casp3 select: caspase-3 protease inhibitors, confirmation, selectivity assay for SENP inhibitor project, biochemical, single concentration. shares compounds with SENP7 block. purified caspase-3, Z-DEVD-aminoluciferin luminescence, 60 min. inhibition, % at 12.5 µM. 6,200 tested, 60% active. AID 488918, 2010;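 active = mean inhibition above about 50%, limit read from the data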;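 also: plate controls were enzyme with DMSO for no effect and wells without caspase-3 for full effect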
SENP luc ctr: counter-screen for SENP inhibitors: luminescence interference. shares compounds with SENP7 block. Pre-incubated SENP8/Z-RLRGG-aminoluciferin, luciferase luminescence interference. inhibition, % at 12.5 µM. 6,200 tested, 39% active;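 active = mean inhibition above about 50% when retested at one dose, limit read from the data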;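 also: plate controls were DMSO wells with completed reaction for no effect and substrate without enzyme for full effect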
* marks the source's active call; other numbers are inactive results; i = inactive; nt = not tested or not shown. Compounds with a hit are over-represented: about 3.1% of the library has one in this group of screens.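 The calls were made as follows, unless noted: active = mean inhibition above about 50% in the one-dose retest (limit read from the data); inactive = the rest.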

SMILES	SENP7 block	Apaf1 inhib	UBC13 polyUb	SENP8 block-1	SENP6 inh	SENP8 block-2	SENP8 confirm	SENP6 confirm	SENP7 confirm	Casp3 select	SENP luc ctr
Cc1cccc(NC(=O)CN2C(=O)S/C(=C\c3ccc(O)c([N+](=O)[O-])c3)C2=O)c1	-3	6	-46	26	51*	27	13	4	17	24	15
COc1ccccc1Nc1nc(-c2cccnc2)cs1	53*	5	-3	16	67*	50*	-26	39	78*	42	60*
Cc1ccc(C=Nc2ccccc2C#N)s1	22	0	-7	-43	83*	67*	48	67*	87*	72*	62*
O=C(Nc1ccc(OC(F)(F)F)cc1)c1[nH]ncc1[N+](=O)[O-]	32	4	-10	1	72*	56*	70*	68*	88*	59*	70*
CC(C)(C)c1ccc(/C=C/C(=O)Nc2cccnc2)cc1	83*	20	3	18	85*	76*	10	80*	95*	59*	55*
Oc1ccccc1-c1cc(-c2ccc3c(c2)OCCO3)n[nH]1	1	9	11	12	97*	95*	97*	99*	103*	92*	68*
CCCS(=O)(=O)NC(=O)C1(C)CCN(C(=O)c2ccc3ccccc3n2)C1 (stereo not drawn)	nt	nt	nt	11	nt	nt	nt	nt	nt	nt	nt
O=C(O)c1cccc(S(=O)(=O)N(Cc2ccccc2)c2ccc(Cl)cc2)c1	-1	9	-4	14	-13	-9	nt	nt	nt	nt	nt
c1ccc(-c2ncc3c(ccc4ccccc43)n2)cc1	90*	3	7	3	68*	41	17	17	28	20	6
Cc1cccc(/C(N)=N/OC(=O)c2ccc(Br)o2)c1	78*	2	23	12	80*	70*	53*	77*	94*	86*	31
Nc1nnn(-c2ccccc2)c1-c1ccccc1	-15	2	1	0	-18	-5	nt	nt	nt	nt	nt
COC(=O)[C@]12CCCCC=C1N(CCc1ccc(OC)c(OC)c1)C(=O)[C@H](CC(=O)NCCCCc1ccccc1)C2	nt	nt	nt	23	nt	nt	nt	nt	nt	nt	nt
CCOC(=O)C(/C(N)=N/C(=O)Nc1ccccc1)=C(\C)O	1	-13	6	11	64*	44	16	57*	88*	80*	8
O=C(/C=C/c1c(F)cccc1Cl)Nc1ccncc1	62*	1	-6	7	65*	33	-5	1	44	17	27
COc1cccc(/C=C2\CCC(C3CCCC3)C2=O)c1 (stereo not drawn)	21	6	0	12	50*	40	48	48	66*	34	26
Cc1cc(NCCCn2ccnc2)n2nc(-c3ccc(Cl)cc3)cc2n1	5	12	3	-190	-11	1	nt	nt	nt	nt	nt
Cc1ccc(NC(=O)COc2cccc(/C=C3\SC(=S)N(CCC(=O)O)C3=O)c2)cc1Cl	-1	21	-22	33	66*	47	13	42	61*	21	2
COc1cccc(/C(C)=N/N=C(\C)c2cccc(OC)c2)c1	66*	1	-8	13	81*	61*	43	56*	85*	55*	41
Cc1cccc(/C(N)=N/OC(=O)c2cccnc2)c1	80*	-2	-5	25	69*	49	47	54*	85*	84*	58*
COc1ccc(N=Cc2c(O)c3ccccc3oc2=O)cc1	90*	-2	-12	-110	91*	33	70*	74*	84*	66*	49
N#Cc1c(NC(=O)c2ccccc2)sc2c1CCC2	27	10	-6	4	63*	18	-21	12	18	4	-2
COc1ccc(/C=C2\SC(=S)N(CCC(=O)Nc3cccc(C(=O)O)c3)C2=O)cc1	6	0	-21	25	62*	53*	35	33	21	21	15
CC(C)C(=NO)c1ccccc1	nt	nt	nt	12	nt	nt	nt	nt	nt	nt	nt
CCn1cc(C2=NC(C(C)C)CO2)c2ccccc21 (stereo not drawn)	4	2	14	-13	0	-4	nt	nt	nt	nt	nt
O=C(O)c1ccccc1N/N=C\c1ccnc2ccccc12	38	-13	-9	-29	94*	90*	12	100*	103*	97*	94*
Nc1c(-c2cccs2)cnc2c(-c3ccc(F)cc3)cnn12	69*	11	17	-284	50*	28	8	34	48	42	9
Cc1ccsc1C(=O)Nc1nccs1	63*	-2	2	2	64*	51*	58*	57*	86*	86*	52*
CCn1c(C)nc2cc(C(=O)NNC(=O)c3ccc(C)cc3)ccc21	6	-5	1	-41	2	4	nt	nt	nt	nt	nt
CCc1cccc(CC)c1C(OC(C)=O)c1cccnc1 (stereo not drawn)	-3	-11	-1	15	-25	55*	8	10	18	10	6
